Our source for the inhibition and IC50 values is ChEMBL document CHEMBL4257549, “Design, synthesis and biological evaluation of benzimidazole-rhodanine conjugates as potent topoisomerase II inhibitors” (Medchemcomm, 2018).

Calls of active or inactive are those of the source. No cut-off for these calls is given here.

The species named for test [1] is Homo sapiens. Description: Inhibition of human topoisomerase 2-mediated pBR322 DNA relaxation at 20 uM after 30 mins by agarose gel electrophoresis.
In test [2] the test system is MDA-MB-231. Description: Cytotoxicity against human MDA-MB-231 cells after 48 hrs by MTT assay. The test is classed as functional, cell-based. As to conditions: MDA-MB-231, 48 h. The method, boiled down:
(§1)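 Cells seeded at 5000 per well, left overnight, then exposed to compound at 0–50 μM for 48 h. MTT (20 μL of 2.5 mg mL−1) added for a further 4 h at 37 °C, formazan dissolved in DMSO, absorbance read at 570 nm. Quadruplicate wells, N > 2 determinations, mean IC50 taken as the concentration reducing cell number to 50%.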

For test [3], the species on record is Homo sapiens. Put plainly: Inhibition of human topoisomerase 2-mediated pBR322 DNA relaxation at 50 uM after 30 mins by agarose gel electrophoresis. The method, boiled down: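 Relaxation of 200 ng supercoiled pBR322 by 1 U Topo II (TopoGEN) in 20 μL buffer: 50 mM Tris-HCl pH 8.0, 150 mM NaCl, 10 mM MgCl2, 2 mM ATP, 0.5 mM DTT, 30 μg/mL BSA. Incubated 30 min at 37 °C, stopped with sarcosyl/glycerol dye. Products run on 1% agarose in TAE (1.5 h, 75 V), Ged Red stained, UV imaged; etoposide positive control.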

In test [4] the test system is A549. Description: Cytotoxicity against human A549 cells after 48 hrs by MTT assay. As to conditions: A549, 48 h. In kind it is functional, cell-based. The method, boiled down: as §1
(Tetrazolium assays rely on reduction of a dye to a coloured formazan, in cell work by metabolically active cells.)

The test system of test [5] is HL-60. Put plainly: Cytotoxicity against human HL60 cells after 48 hrs by MTT assay. In kind it is functional, cell-based. As to conditions: HL-60, 48 h. The method, boiled down:
as §1

The test system of test [6] is HeLa. Put plainly: Cytotoxicity against human HeLa cells after 48 hrs by MTT assay. In kind it is functional, cell-based. The method, boiled down:
as §1

The species entered for test [7] is Homo sapiens. Put plainly: Inhibition of human topoisomerase 2-mediated pBR322 DNA relaxation at 10 uM after 30 mins by agarose gel electrophoresis.
Test [8] has as its system Raji. Put plainly: Cytotoxicity against human Raji cells after 48 hrs by MTT assay. The test is classed as functional, cell-based. Summed up: as §1
For test [9], the target named is T1, DNA topoisomerase 1 (Homo sapiens) (UniProt P11387).
T1 sequence (whole entry): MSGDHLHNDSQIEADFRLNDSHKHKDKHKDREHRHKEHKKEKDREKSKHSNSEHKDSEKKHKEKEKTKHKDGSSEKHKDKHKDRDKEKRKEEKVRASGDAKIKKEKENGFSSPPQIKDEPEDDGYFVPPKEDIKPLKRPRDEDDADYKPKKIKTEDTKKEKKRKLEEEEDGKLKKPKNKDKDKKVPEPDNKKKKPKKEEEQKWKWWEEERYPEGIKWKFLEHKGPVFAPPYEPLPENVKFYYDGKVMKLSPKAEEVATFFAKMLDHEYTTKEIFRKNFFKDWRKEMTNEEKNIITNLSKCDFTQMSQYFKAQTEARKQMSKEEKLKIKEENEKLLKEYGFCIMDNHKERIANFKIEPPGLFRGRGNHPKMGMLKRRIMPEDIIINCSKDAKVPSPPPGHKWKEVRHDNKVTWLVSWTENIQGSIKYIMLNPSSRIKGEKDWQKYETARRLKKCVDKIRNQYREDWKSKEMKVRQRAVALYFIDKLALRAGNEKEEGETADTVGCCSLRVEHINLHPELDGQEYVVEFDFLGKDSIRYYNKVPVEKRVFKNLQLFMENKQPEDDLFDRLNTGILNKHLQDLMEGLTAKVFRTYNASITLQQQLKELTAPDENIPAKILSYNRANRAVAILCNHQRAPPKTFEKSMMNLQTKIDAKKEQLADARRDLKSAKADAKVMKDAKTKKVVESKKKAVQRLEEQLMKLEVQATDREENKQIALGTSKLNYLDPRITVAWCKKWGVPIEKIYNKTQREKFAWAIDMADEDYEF
Put plainly: Inhibition of topoisomerase 1 (unknown origin)-mediated pBR322 DNA relaxation at 50 uM after 30 mins by agarose gel electrophoresis. Summed up: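 Topo I relaxation of pBR322 with compound at 30 min, 37 °C, camptothecin positive control. Stopped with SDS/bromophenol blue/glycerol dye, run on 1% agarose in TAE for 1.5 h, Ged Red stained, UV visualized.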

Test [10] deals with PC-3. Put plainly: Cytotoxicity against human PC3 cells after 48 hrs by MTT assay. The test is classed as functional, cell-based. As to conditions: PC-3, 48 h. The method, boiled down:
as §1

As a reminder, the IC50 is the point on the concentration scale where inhibition reaches its midpoint. On to `COc1ccc2nc(/C=C3\SC(=S)N(CC(=O)O)C3=O)n(Cc3ccccc3F)c2c1`, for which the inhibition entry in test [1], in test [3] and in test [7] was “Active” throughout. The IC50 in test [2] was 22.4 µM; in [4], 36.2 µM; in test [5], 6.44 µM; in test [6], 28.1 µM; in test [8] it was 12.3 µM; in test [10] it was greater than 50 µM. The inhibition result in test [9] was “inactive”.
Take `O=C(O)CN1C(=O)/C(=C/c2nc3ccccc3n2CC(=O)c2ccc(F)cc2)SC1=S`: the inhibition result in test [1] and in [7] was “Active” each time. Also, the IC50 in [2] stood at 6.31 µM; in test [4], 12.8 µM; in test [5], 3.96 µM; in test [6], 14.8 µM; in [8] it was 8.24 µM; in [10], 9.87 µM. In addition, the inhibition result in test [9] was “inactive”.
For `COc1cc(Cn2c(/C=C3\SC(=S)N(CC(=O)O)C3=O)nc3ccccc32)cc(OC)c1`, the inhibition result in test [1] and in [7] was “Active” in each case. Moreover, the IC50 in test [2] amounted to 1.28 µM; in test [4], 5.17 µM; in [5], 1.41 µM; in [6], 17.7 µM; in [8], 2.11 µM; in test [10] it was 6.37 µM.
For `O=C(O)CN1C(=O)/C(=C/c2nc3ccc(Cl)cc3n2Cc2ccccc2F)SC1=S`, the inhibition entry in [1], in test [3] and in [7] was “Active” each time. Besides, the IC50 in test [2] was 9.57 µM; in test [4], 26.9 µM; in [5] it was 5.23 µM; in test [6] it was 7.62 µM; in [8], 8.87 µM; in [10], 17.3 µM. Also, in test [9], the inhibition entry was “inactive”.
For the compound `O=C(O)CN1C(=O)/C(=C/c2nc3ccccc3n2CC(=O)c2ccc(Cl)cc2)SC1=S`, the inhibition entry in test [1] and in test [7] was “Active” each time. For the same compound, the IC50 in test [2] amounted to 1.12 µM; in [4], 9.85 µM; in test [5], 2.43 µM; in [6] it was 27.3 µM; in test [8], 3.18 µM; in test [10] it was 6.45 µM. In addition, the inhibition result in test [9] is “inactive”.
For `COc1ccc2c(c1)nc(/C=C1\SC(=S)N(CC(=O)O)C1=O)n2Cc1ccc(C)cc1`, the inhibition result in [1], in [3] and in [7] was “Active” in each case. Also, the IC50 in test [2] was 1.22 µM; in test [4], 5.68 µM; in test [5], 0.77 µM; in test [6], 1.82 µM; in test [8], 1.79 µM; in [10], 3.64 µM. Besides, in test [9], the inhibition result was “inactive”.
`O=C(O)CN1C(=O)/C(=C/c2nc3ccc(F)cc3n2Cc2ccccc2F)SC1=S`: the inhibition result in test [1], in test [3] and in [7] was “Active” in each case. Moreover, the IC50 in test [2] was greater than 50 µM; in test [4], greater than 50 µM; in [5] it was 5.23 µM; in [6], greater than 50 µM; in test [8], 22.4 µM; in test [10], greater than 50 µM. Further, in test [9], the inhibition result is “inactive”.
Regarding `O=C(O)CN1C(=O)/C(=C/c2nc3cc(Cl)ccc3n2Cc2ccccc2F)SC1=S`, the inhibition entry in test [1], in test [3] and in test [7] was “Active” each time. The IC50 worked out at 1.67 µM in test [2]; 5.64 µM in [4]; 0.87 µM in test [5]; 9.52 µM in test [6]; 2.78 µM in test [8]; 3.48 µM in test [10]. In addition, the inhibition entry in [9] is “inactive”.
Consider `O=C(O)CN1C(=O)/C(=C/c2nc3ccccc3n2Cc2ccc(F)c(F)c2)SC1=S`, for which the inhibition result in test [1], in test [3] and in [7] was “Active” throughout. Further, the IC50 in test [2] turned out to be 3.76 µM; in test [4], 13.4 µM; in test [5], 2.74 µM; in test [6], 16 µM; in test [8], 7.25 µM; in test [10], 5.97 µM. Moreover, the inhibition entry in test [9] was “inactive”.
In the case of `Cc1ccc(Cn2c(/C=C3\SC(=S)N(CC(=O)O)C3=O)nc3ccc(F)cc32)cc1`, the inhibition entry in test [1], in test [3] and in test [7] was “Active” in each case. The IC50 in test [2] was found to be 3.86 µM; in [4], 9.64 µM; in test [5], 1.69 µM; in test [6], 3.92 µM; in [8], 2.44 µM; in test [10], 5.82 µM. Further, the inhibition entry in test [9] was “inactive”.
In the case of `O=C(O)CN1C(=O)/C(=C/c2nc3ccccc3n2Cc2ccc(Br)cc2F)SC1=S`, the inhibition result in test [1] and in test [9] was “inactive” each time. The IC50 in test [2] is 28.4 µM; in test [4], 27.3 µM; in test [5], 6.42 µM; in test [6] it was greater than 50 µM; in test [8] it was 11.4 µM; in test [10], 21.1 µM. Further, the inhibition entry in [3] is “Active”.
Regarding `Cc1ccc(Cn2c(/C=C3\SC(=S)N(CC(=O)O)C3=O)nc3cc(F)ccc32)cc1`, the inhibition result in test [1], in [3] and in test [7] was “Active” in each case. The IC50 in [2] was 6.55 µM; in test [4] it was 13.8 µM; in [5] it was 1.17 µM; in [6], 2.38 µM; in test [8], 3.28 µM; in test [10], 10.2 µM. Further, the inhibition result in test [9] is “inactive”.
Take `Cc1ccc(Cn2c(/C=C3\SC(=S)N(CC(=O)O)C3=O)nc3ccc(Cl)cc32)cc1`: the inhibition entry in test [1] and in [3] was “Active” in each case. In addition, the IC50 in [2] worked out at 3.96 µM; in test [4], 9.97 µM; in test [5] it was 2.84 µM; in [6] it was 11 µM; in [8], 2.79 µM; in test [10] it was 1.52 µM. Also, the inhibition result in test [9] is “inactive”.
With `O=C(O)CN1C(=O)/C(=C/c2nc3cc(F)ccc3n2Cc2ccccc2F)SC1=S`, the inhibition entry in [1] and in test [9] was “inactive” throughout. In addition, the IC50 in [2] was 22.4 µM; in test [4], 32.6 µM; in [5], greater than 50 µM; in test [6], greater than 50 µM; in [8], 20.4 µM; in test [10] it was greater than 50 µM. The inhibition entry in test [3] was “Active”.
On to `Cc1ccc(Cn2c(/C=C3\SC(=S)N(CC(=O)O)C3=O)nc3cc(Cl)ccc32)cc1`, for which the inhibition entry in test [1], in test [3] and in test [7] was “Active” each time. Also, the IC50 in test [2] worked out at 13.7 µM; in test [4], 38.6 µM; in [5], 2.72 µM; in test [6], 21.4 µM; in [8], 20.9 µM; in test [10], 26.7 µM. Besides, the inhibition result in test [9] is “inactive”.
